The target in series [1] is T1, FtsZ-FtsA co-filaments (Escherichia coli, UniProt P0A9A6+P0ABH0).
T1 sequence (P0ABH0 1-420): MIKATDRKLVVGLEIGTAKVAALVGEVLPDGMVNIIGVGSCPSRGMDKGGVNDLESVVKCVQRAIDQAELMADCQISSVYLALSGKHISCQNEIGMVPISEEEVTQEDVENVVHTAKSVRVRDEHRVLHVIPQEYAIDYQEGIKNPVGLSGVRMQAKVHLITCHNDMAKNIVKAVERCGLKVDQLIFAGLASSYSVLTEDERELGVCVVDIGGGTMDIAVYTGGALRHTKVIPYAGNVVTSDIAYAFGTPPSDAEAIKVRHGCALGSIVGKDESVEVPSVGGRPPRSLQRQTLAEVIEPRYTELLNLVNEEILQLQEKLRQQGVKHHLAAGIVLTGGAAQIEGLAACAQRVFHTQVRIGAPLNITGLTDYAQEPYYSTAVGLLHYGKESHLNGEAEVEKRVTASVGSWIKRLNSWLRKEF
T1 sequence (P0A9A6 1-383 partner): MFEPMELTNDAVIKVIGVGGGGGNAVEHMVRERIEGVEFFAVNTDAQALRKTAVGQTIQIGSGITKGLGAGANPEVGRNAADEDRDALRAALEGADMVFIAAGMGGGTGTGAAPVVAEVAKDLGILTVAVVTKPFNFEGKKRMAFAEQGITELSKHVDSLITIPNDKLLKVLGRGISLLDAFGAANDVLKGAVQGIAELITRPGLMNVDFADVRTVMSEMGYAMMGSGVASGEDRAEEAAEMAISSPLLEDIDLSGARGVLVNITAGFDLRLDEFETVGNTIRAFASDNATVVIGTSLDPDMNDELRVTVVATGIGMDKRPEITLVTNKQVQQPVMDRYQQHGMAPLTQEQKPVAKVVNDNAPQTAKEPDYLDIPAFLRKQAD
Kind of series: FRAP on supported lipid membranes. Conditions: mean±SD. The procedure, abridged:
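Treadmilling patterns were formed on supported lipid membranes with 0.2 mol-% tris-Ni-NTA or 1 mol-% mono-Ni-NTA, using FtsA (0.45-0.6 μM) and FtsZ (1.5-1.8 μM) in 50 mM Tris-HCl pH 7.4, 150 mM KCl, 5 mM MgCl2 with 4 mM ATP/4 mM GTP. His-tagged FtsN cytoplasmic peptide went onto tris-Ni-NTA membranes. A ~15 μm x 15 μm area was bleached and imaged at 2 s/frame; a mono-exponential fit gave the half-time.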

The target of series [2] is T1, FtsZ-FtsA co-filaments. Kind of series: Single molecule diffusion and confinement time analysis on supported bilayers. Conditions: Cy5-labelled single molecules in presence of Alexa488-FtsZ pattern, Gaussian fit. The procedure, abridged:
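FtsA (0.45-0.6 μM) and FtsZ (1.5-1.8 μM) with 4 mM ATP/GTP formed steady-state patterns on supported membranes. Unlabelled His-tagged FtsN cytoplasmic peptide (1 μM) was added from solution with 10-20 pM Cy5-labelled peptide (wild-type or variant). TIRF tracking ran at 10 Hz. Diffusion-coefficient density distributions were fitted with a Gaussian (FtsZ, FtsA) or a double Gaussian (FtsN).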

Series [3] is described as follows: Sedimentation velocity analytical ultracentrifugation. Format: physicochemical, Escherichia coli. The procedure, abridged:
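Full-length FtsN was loaded at 9-20 μM and read by Rayleigh interference and 280 nm absorbance. Alexa488-FtsA was loaded at 4 μM and read at 495 nm. c(s) distributions came from least-squares boundary modelling.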

Series [4] concerns the target FtsZ-FtsA co-filaments on supported lipid membranes (E. coli) (UniProt P0A9A6). Description: TIRF microscopy of purified proteins on supported lipid bilayers.
The target is the same in series [5]. Description: single-molecule tracking by TIRF microscopy on supported lipid bilayers.
Series [6] concerns the molecule itself. Described as above.
Series [7] concerns the target T2, FtsA (E. coli, UniProt P0ABH0 1-420).
T2 sequence: T1 sequence (P0ABH0 1-420)
Description: TIRF microscopy of purified proteins on supported lipid bilayers.

Series [8] has as its target T2, FtsA. Description: MST.
The target in series [9] is T3, FtsA (Escherichia coli, UniProt P0ABH0).
T3 sequence (P0ABH0 1-420): T1 sequence (P0ABH0 1-420)
Type of series: binding. Conditions: MST.

Series [10] concerns the target T2, FtsA. Kind of series: MST. The source holds these as a separate data set.

This is an account of results in PMC7048620 (Nature microbiology, 2020).

Where two headings read alike, the source gives them in different places.

On to `CCCCCCCC/C=C\CCCCCCCC(=O)OC[C@H](COP(=O)(O)OCCNS(=O)(=O)c1ccc(-c2c3ccc(=[N+](CC)CC)cc-3oc3cc(N(CC)CC)ccc23)c(S(=O)(=O)[O-])c1)OC(=O)CCCCCCC/C=C\CCCCCCCC` [rhodamine-PE, 1,2-dioleoyl-sn-glycero-3-phosphoethanolamine-N-(lissaminerhodamine B sulfonyl)], for which, at FtsZ-FtsA co-filaments [1] (after FtsA and FtsZ added), the “half-time of fluorescence recovery Ƭ0.5, + FtsA/Z” value was 17.7 ± 0.2 s. In addition, the “half-time of fluorescence recovery Ƭ0.5, alone” value on FtsZ-FtsA co-filaments [1] (without FtsA and FtsZ) worked out at 12.8 ± 3.4 s.
“FtsA: E. coli FtsA (UP P0ABH0), membrane anchor of FtsZ, purified”: the “diffusion coefficient (Dcoef) of single trajectories” value with FtsZ-FtsA co-filaments [2] turned out to be 0.0016 ± 0.0003 μm^2/s. In addition, the “sedimentation coefficient, main peak” value in series [3] (AlexaFluor488-FtsA in the absence of FtsN, n=2) is on record as ~ 2 S.
Turning to “FtsN_(cyto)His, cytoplasmic peptide of FtsN”, the colocalization efficiency with FtsZ (Pearson correlation coefficient) in series [4] was determined as 0.62. In series [5], this molecule came in with a confinement time of 0.41 s and a frequency of confinement events relative to FtsN (cyto-DDEE)His of 3 fold.
As for “FtsZ: E. coli tubulin-related GTPase FtsZ (UP P0A9A6), purified, fluorescently labelled”, the “diffusion coefficient (Dcoef) of single trajectories” value with FtsZ-FtsA co-filaments [2] was “below 1x10^-4 μm^2/s”.

B1: FtsZ (natural protein)
chain: T1 sequence (P0A9A6 1-383 partner)
Regarding B1, the binding result (in series [6]; in the series with FtsA [7]) was “binds” throughout.

B2: Full-length FtsN (His6) (natural protein)
chain: MAQRDYVRRSQPAPSRRKKSTSRKKQRNLPAVSPAMVAIAAAVLVTFIGGLYFITHHKKEESETLQSQKVTGNGLPPKPEERWRYIKELESRQPGVRAPTEPSAGGEVKTPEQLTPEQRQLLEQMQADMRQQPTQLVEVPWNEQTPEQRQQTLQRQRQAQQLAEQQRLAQQSRTTEQSWQQQTRTSQAAPVQAQPRQSKPASSQQPYQDLLQTPAHTTAQSKPQQAAPVARAADAPKPTAEKKDERRWMVQCGSFRGAEQAETVRAQLAFEGFDSKITTNNGWNRVVIGPVKGKENADSTLNRLKMAGHTNCIRLAAGG
As usually defined, the Kd is the concentration at which binding is half-saturated. High values mean lower affinity, low ones higher affinity. As to B2, the results for the Kd in the series with FtsA [8] and in the series with FtsA [10] were 0.734 ± 0.023 µM and 0.25 ± 0.051 µM, respectively. For the same molecule, the “interaction with FtsA at high salt” value in the series with FtsA [9] (300 mM KCl) is recorded as “significantly weaker”. Further, the “interaction with FtsA in solution” value with FtsA [9] (Alexa647-FtsA titrated with peptide or protein, n=3) is on record as “Binding was observed”. Moreover, the “sedimentation coefficient, second main peak” value in series [3] (16 μM in 3.72 mM DDM, Raleigh interference, n=3, compatible with dimers) came out at 5.2 ± 0.1 S. Besides, the “sedimentation coefficient, first main peak” value in series [3] (16 μM in 3.72 mM DDM, Raleigh interference, n=3, compatible with monomers) turned out to be 4.1 ± 0.1 S.
